Our source for the Activity and IC50 values is ChEMBL document CHEMBL5634107, “The design, synthesis, and inhibition of Clostridioides difficile spore germination by acyclic and bicyclic tertiary amide analogs of cholate” (Eur J Med Chem, 2023).

In test [1] the test system is Clostridioides difficile. Description: Inhibition of spore germination in Clostridium difficile R20291 assessed as residual activity at 125 uM measured every minute for 2 hrs by absorbance based analysis relative to control. It counts as functional. In outline: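 Single-concentration screen of R20291 spores (OD580 1.0) in 100 mM sodium phosphate, pH 6.0, with 5 mg/mL bicarbonate and 2.5% DMSO. Compound at 125 μM final, in triplicate, with 6 mM taurocholate and 12 mM glycine. OD580 is read each minute for 2 h, normalized to time zero, and compared with untreated spores.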

Test [2] concerns Clostridioides difficile. Description: Inhibition of spore germination in Clostridium difficile R20291 assessed as inhibition of spore germination measured every minute for 2 hrs by absorbance based analysis. The test is classed as functional, organism-based. The conditions noted are these: R20291, 2 h. In outline: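 Spores of strain R20291 diluted to OD580 1.0 in 100 mM sodium phosphate, pH 6.0, with 5 mg/mL sodium bicarbonate. Germinant is 6 mM taurocholate plus 12 mM glycine, with compound at various concentrations. OD580 is read every minute for 2 h and normalized to time zero. Value is fitted from percent germination versus log concentration.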

The term IC50 denotes the concentration at which inhibition is half-maximal. Take `C[C@H](CCC(=O)N1CCCC1)[C@H]1CC[C@H]2[C@@H]3[C@H](O)C[C@@H]4C[C@H](O)CC[C@]4(C)[C@H]3C[C@H](O)[C@]12C`: in test [1], the Activity worked out at 29%. In addition, the IC50 in test [2] was found to be 38 µM.
On to `C[C@H](CCC(=O)N1CCc2ccccc2C1)[C@H]1CC[C@H]2[C@@H]3[C@H](O)C[C@@H]4C[C@H](O)CC[C@]4(C)[C@H]3C[C@H](O)[C@]12C`, for which, in test [1], the Activity was 78%.
On to `C[C@H](CCC(=O)N1CCc2cc(F)ccc21)[C@H]1CC[C@H]2[C@@H]3[C@H](O)C[C@@H]4C[C@H](O)CC[C@]4(C)[C@H]3C[C@H](O)[C@]12C`, for which, in test [1], the Activity is 5%. The IC50 in test [2] is 0.4 µM.
Turning to `C[C@H](CCC(=O)N1CCc2cc(Br)ccc2C1)[C@H]1CC[C@H]2[C@@H]3[C@H](O)C[C@@H]4C[C@H](O)CC[C@]4(C)[C@H]3C[C@H](O)[C@]12C`, the Activity in test [1] was determined as 100%.
Same read-out and setting: in the case of `C[C@H](CCC(=O)N1CCC(O)CC1)[C@H]1CC[C@H]2[C@@H]3[C@H](O)C[C@@H]4C[C@H](O)CC[C@]4(C)[C@H]3C[C@H](O)[C@]12C` it was 88%.
As for `Cc1ccc2c(c1)CCCN2C(=O)CC[C@@H](C)[C@H]1CC[C@H]2[C@@H]3[C@H](O)C[C@@H]4C[C@H](O)CC[C@]4(C)[C@H]3C[C@H](O)[C@]12C`, the Activity in test [1] turned out to be 100%.
With `C[C@H](CCC(=O)N1CCCCC1)[C@H]1CC[C@H]2[C@@H]3[C@H](O)C[C@@H]4C[C@H](O)CC[C@]4(C)[C@H]3C[C@H](O)[C@]12C`, the Activity in test [1] is 15%. Moreover, in test [2], the half-inhibitory concentration (IC50) is 37 µM.
As for `C[C@H](CCC(=O)N1CCc2ccccc21)[C@H]1CC[C@H]2[C@@H]3[C@H](O)C[C@@H]4C[C@H](O)CC[C@]4(C)[C@H]3C[C@H](O)[C@]12C`, the Activity in test [1] is given as 4%. Moreover, in test [2], the IC50 came to 1 µM.
Turning to `COc1ccc2c(c1)N(C(=O)CC[C@@H](C)[C@H]1CC[C@H]3[C@@H]4[C@H](O)C[C@@H]5C[C@H](O)CC[C@]5(C)[C@H]4C[C@H](O)[C@]13C)CC2`, the Activity in test [1] stood at 100%.
Consider `C[C@H](CCC(=O)N(C)c1ccccc1)[C@H]1CC[C@H]2[C@@H]3[C@H](O)C[C@@H]4C[C@H](O)CC[C@]4(C)[C@H]3C[C@H](O)[C@]12C`, for which the Activity in test [1] worked out at 31%. In addition, the half-maximal inhibitory concentration (IC50) in test [2] was found to be 32 µM.
As for `C[C@H](CCC(=O)N1CCc2cc(Cl)ccc21)[C@H]1CC[C@H]2[C@@H]3[C@H](O)C[C@@H]4C[C@H](O)CC[C@]4(C)[C@H]3C[C@H](O)[C@]12C`, in test [1], the Activity is reported as 70%.
Still for that read-out and setting: in the case of `C[C@H](CCC(=O)N1CCc2c(Cl)cccc21)[C@H]1CC[C@H]2[C@@H]3[C@H](O)C[C@@H]4C[C@H](O)CC[C@]4(C)[C@H]3C[C@H](O)[C@]12C` it was 95%.
As for `C[C@H](CCC(=O)N1CCCc2ccccc21)[C@H]1CC[C@H]2[C@@H]3[C@H](O)C[C@@H]4C[C@H](O)CC[C@]4(C)[C@H]3C[C@H](O)[C@]12C`, in test [1], the Activity is given as 17%. Moreover, in test [2], the half-maximal inhibitory concentration (IC50) amounted to 22 µM.
Take `Cc1ccc2c(c1)CCN2C(=O)CC[C@@H](C)[C@H]1CC[C@H]2[C@@H]3[C@H](O)C[C@@H]4C[C@H](O)CC[C@]4(C)[C@H]3C[C@H](O)[C@]12C`: the Activity in test [1] is 100%.
On the same count and under the same terms, to `COc1ccc2c(c1)CCN(C(=O)CC[C@@H](C)[C@H]1CC[C@H]3[C@@H]4[C@H](O)C[C@@H]5C[C@H](O)CC[C@]5(C)[C@H]4C[C@H](O)[C@]13C)C2` belongs 100%.
As for `CCN(CC)C(=O)CC[C@@H](C)[C@H]1CC[C@H]2[C@@H]3[C@H](O)C[C@@H]4C[C@H](O)CC[C@]4(C)[C@H]3C[C@H](O)[C@]12C`, the Activity in test [1] worked out at 0.05%. Further, in test [2], the IC50 amounted to 29 µM.
Turning to `C[C@H](CCC(=O)N1CCc2cc(Br)ccc21)[C@H]1CC[C@H]2[C@@H]3[C@H](O)C[C@@H]4C[C@H](O)CC[C@]4(C)[C@H]3C[C@H](O)[C@]12C`, the Activity in test [1] is recorded as 90%.
